Calls of active or inactive are those of the source. No cut-off for these calls is given here.
Legend:
[1] = Inhibition of Mycobacterium tuberculosis protein tyrosine phosphatase B expressed in Escherichia coli BL21/DE using pNPP substrate by spectrophotometry
In short: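 His-tagged mPTPB from pET28b in E. coli BL21/DE3, purified on Ni-NTA. The assay ran at 25°C in 50 mM 3,3-dimethylglutarate pH 7.0 with 1 mM EDTA, ionic strength 0.15 M (NaCl). Enzyme was added last, the reaction was quenched after 10 min with NaOH, and A405 was read. IC50 was fitted as AI/A0 = IC50/(IC50+[I]).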

[2] = Non-competitive inhibition of Mycobacterium tuberculosis protein tyrosine phosphatase B expressed in Escherichia coli BL21/DE using pNPP substrate by spectrophotometry based Lineweaver-Burk plot analysis
RAW264.7 [3] = experiment: Inhibition of Mycobacterium tuberculosis protein tyrosine phosphatase B transfected in mouse RAW264.7 cells assessed as increase in ERK1/2 phosphorylation at 5 and 10 uM incubated for 1 hr followed by with IFNgamma stimulation for 1 hr by Western blotting method; assay type: cell-based
In short: (§1)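 RAW264.7 mouse macrophages transfected with mPTPB, grown in DMEM with 10% FBS, penicillin/streptomycin, 37°C, 5% CO2. Cells were seeded at 4 x 10⁴ per well and treated next day with inhibitor for 1 h, then with IFN-γ (200 U/ml) for 1 h. They were washed with cold PBS and lysed on ice 30 min. Cleared lysates were Western blotted for phospho-Erk1/2 and phospho-Akt.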

RAW264.7 [4] = experiment: Inhibition of Mycobacterium tuberculosis protein tyrosine phosphatase B transfected in mouse RAW264.7 cells assessed as reduction in AKT phosphorylation at 5 and 10 uM incubated for 1 hr followed by with IFNgamma stimulation for 1 hr by Western blotting method; assay type: cell-based; in short: as §1
[5] = target: T1, Tyrosine-protein phosphatase non-receptor type 1 (Homo sapiens, UniProt P18031); experiment: Inhibition of human PTP1B using pNPP substrate by spectrophotometry
T1 sequence (P18031 whole entry): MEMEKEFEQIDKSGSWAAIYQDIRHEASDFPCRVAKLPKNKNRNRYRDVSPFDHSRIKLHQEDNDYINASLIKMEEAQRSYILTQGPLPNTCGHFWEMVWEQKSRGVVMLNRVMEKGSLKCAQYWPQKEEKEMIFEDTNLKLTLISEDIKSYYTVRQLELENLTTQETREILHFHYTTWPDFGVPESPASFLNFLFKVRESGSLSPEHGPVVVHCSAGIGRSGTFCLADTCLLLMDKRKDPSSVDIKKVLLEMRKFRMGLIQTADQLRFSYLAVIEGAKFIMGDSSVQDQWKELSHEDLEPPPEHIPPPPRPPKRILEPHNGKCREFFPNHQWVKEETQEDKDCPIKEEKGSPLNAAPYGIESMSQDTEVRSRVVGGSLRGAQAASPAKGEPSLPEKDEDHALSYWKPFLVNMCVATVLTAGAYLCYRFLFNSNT

[6] = target: T2, Tyrosine-protein phosphatase non-receptor type 11 (Homo sapiens, UniProt Q06124); experiment: Inhibition of human SHP2 using pNPP substrate by spectrophotometry
T2 sequence (Q06124 whole entry): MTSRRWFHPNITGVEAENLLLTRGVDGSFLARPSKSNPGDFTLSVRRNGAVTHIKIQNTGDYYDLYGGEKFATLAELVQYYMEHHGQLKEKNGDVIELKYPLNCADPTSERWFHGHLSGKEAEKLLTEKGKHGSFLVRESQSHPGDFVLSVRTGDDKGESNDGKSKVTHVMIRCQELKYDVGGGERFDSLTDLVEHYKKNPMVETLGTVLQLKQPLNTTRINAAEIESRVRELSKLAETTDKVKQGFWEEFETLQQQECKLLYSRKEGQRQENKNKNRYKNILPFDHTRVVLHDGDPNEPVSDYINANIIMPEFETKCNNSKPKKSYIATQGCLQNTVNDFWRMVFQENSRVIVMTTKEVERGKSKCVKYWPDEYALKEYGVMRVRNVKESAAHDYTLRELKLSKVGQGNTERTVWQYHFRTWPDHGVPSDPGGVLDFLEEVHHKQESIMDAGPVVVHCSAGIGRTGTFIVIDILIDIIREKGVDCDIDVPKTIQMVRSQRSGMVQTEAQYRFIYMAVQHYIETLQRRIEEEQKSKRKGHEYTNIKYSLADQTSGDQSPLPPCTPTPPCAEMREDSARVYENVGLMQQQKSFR

[7] = target: Tyrosine-protein phosphatase non-receptor type 6 (Homo sapiens, UniProt P29350); experiment: Inhibition of human SHP1 using pNPP substrate by spectrophotometry
[8] = target: T3, Tyrosine-protein phosphatase non-receptor type 9 (Homo sapiens, UniProt P43378); experiment: Inhibition of human PTP-Meg2 using pNPP substrate by spectrophotometry
T3 sequence (P43378 whole entry): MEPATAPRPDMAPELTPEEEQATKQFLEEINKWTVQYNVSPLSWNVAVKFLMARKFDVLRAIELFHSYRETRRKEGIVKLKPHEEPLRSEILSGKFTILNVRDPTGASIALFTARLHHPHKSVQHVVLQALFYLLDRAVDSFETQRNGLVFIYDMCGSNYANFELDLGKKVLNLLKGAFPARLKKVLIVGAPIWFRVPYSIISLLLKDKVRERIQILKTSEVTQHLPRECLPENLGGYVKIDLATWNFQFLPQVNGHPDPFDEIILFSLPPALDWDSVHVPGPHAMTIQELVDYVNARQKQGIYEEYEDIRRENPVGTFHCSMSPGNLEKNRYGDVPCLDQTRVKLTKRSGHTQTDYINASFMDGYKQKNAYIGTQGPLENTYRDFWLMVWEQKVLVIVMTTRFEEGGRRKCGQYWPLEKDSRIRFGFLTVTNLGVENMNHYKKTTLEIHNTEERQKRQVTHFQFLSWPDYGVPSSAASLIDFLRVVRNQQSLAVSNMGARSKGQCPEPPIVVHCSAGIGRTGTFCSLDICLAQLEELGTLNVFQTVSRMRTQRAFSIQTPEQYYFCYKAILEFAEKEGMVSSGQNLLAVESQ

[9] = target: T4, Receptor-type tyrosine-protein phosphatase C (Homo sapiens, UniProt P08575); experiment: Inhibition of human CD45 using pNPP substrate by spectrophotometry
T4 sequence (P08575 whole entry): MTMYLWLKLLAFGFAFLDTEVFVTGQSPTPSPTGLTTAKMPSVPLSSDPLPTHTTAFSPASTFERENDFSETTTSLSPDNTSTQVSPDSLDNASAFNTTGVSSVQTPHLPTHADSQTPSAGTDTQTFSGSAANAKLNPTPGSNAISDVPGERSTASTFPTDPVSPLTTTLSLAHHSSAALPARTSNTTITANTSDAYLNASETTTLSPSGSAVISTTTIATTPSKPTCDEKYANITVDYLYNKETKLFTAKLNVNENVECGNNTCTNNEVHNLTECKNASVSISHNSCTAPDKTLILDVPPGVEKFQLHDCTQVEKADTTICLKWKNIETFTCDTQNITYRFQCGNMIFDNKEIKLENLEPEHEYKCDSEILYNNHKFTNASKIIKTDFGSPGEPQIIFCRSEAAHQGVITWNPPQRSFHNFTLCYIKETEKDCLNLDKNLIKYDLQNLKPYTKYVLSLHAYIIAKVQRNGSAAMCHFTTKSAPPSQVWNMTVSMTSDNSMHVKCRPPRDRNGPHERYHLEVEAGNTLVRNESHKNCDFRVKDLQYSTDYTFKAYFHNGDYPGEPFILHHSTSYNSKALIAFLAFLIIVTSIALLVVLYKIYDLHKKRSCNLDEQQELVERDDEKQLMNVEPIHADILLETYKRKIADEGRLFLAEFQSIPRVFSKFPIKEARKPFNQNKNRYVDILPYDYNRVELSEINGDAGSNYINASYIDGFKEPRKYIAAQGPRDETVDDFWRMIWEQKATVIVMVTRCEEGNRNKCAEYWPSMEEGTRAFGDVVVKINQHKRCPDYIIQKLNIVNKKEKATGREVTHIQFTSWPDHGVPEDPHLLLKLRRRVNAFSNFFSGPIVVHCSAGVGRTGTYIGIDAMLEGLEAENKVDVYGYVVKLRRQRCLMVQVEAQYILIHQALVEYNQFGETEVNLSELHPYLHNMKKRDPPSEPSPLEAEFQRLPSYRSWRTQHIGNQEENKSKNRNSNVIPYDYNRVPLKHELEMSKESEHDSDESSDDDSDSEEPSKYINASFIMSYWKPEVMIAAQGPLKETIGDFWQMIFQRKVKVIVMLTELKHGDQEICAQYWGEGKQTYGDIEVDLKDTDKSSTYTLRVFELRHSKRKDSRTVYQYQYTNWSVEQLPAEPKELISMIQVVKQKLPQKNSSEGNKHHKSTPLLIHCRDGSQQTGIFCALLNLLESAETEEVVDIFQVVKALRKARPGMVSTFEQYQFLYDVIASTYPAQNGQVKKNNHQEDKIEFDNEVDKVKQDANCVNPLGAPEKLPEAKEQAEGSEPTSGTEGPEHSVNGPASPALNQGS

[10] = target: Receptor-type tyrosine-protein phosphatase epsilon (Homo sapiens, UniProt P23469); experiment: Inhibition of human PTPepsilon using pNPP substrate by spectrophotometry
[11] = target: Dual specificity protein phosphatase 3 (Homo sapiens, UniProt P51452); experiment: Inhibition of human VHR using pNPP substrate by spectrophotometry
Laforin = target: T5, Laforin (Homo sapiens, UniProt O95278); experiment: Inhibition of human laforin using pNPP substrate by spectrophotometry
T5 sequence (O95278 whole entry): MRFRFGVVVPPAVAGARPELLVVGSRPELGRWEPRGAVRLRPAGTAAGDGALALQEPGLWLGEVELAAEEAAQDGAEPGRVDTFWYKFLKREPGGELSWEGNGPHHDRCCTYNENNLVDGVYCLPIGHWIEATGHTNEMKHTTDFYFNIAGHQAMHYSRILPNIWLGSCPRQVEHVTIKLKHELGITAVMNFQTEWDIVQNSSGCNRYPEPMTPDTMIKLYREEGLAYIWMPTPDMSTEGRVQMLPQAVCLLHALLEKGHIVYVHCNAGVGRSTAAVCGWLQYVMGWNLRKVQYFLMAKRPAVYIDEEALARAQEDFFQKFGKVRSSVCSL

[12] = Selectivity index, ratio of IC50 for human PTP1B to IC50 for Mycobacterium tuberculosis protein tyrosine phosphatase B
[13] = Selectivity index, ratio of IC50 for human SHP2 to IC50 for Mycobacterium tuberculosis protein tyrosine phosphatase B
[14] = Selectivity index, ratio of IC50 for human SHP1 to IC50 for Mycobacterium tuberculosis protein tyrosine phosphatase B
[15] = Selectivity index, ratio of IC50 for human PTP-Meg2 to IC50 for Mycobacterium tuberculosis protein tyrosine phosphatase B
[16] = Selectivity index, ratio of IC50 for human CD45 to IC50 for Mycobacterium tuberculosis protein tyrosine phosphatase B
[17] = Selectivity index, ratio of IC50 for human PTPepsilon to IC50 for Mycobacterium tuberculosis protein tyrosine phosphatase B
[18] = Selectivity index, ratio of IC50 for human VHR to IC50 for Mycobacterium tuberculosis protein tyrosine phosphatase B
[19] = Selectivity index, ratio of IC50 for human laforin to IC50 for Mycobacterium tuberculosis protein tyrosine phosphatase B
RAW264.7 [20] = experiment: Inhibition of Mycobacterium tuberculosis protein tyrosine phosphatase B transfected in mouse RAW264.7 cells assessed as increase in ERK1/2 phosphorylation at 10 uM incubated for 1 hr followed by with IFNgamma stimulation for 1 hr by Western blotting method; assay type: cell-based; in short: as §1
RAW264.7 [21] = experiment: Inhibition of Mycobacterium tuberculosis protein tyrosine phosphatase B transfected in mouse RAW264.7 cells assessed as reduction in AKT phosphorylation at 10 uM incubated for 1 hr followed by with IFNgamma stimulation for 1 hr by Western blotting method; assay type: cell-based; in short: as §1

Chain of Receptor-type tyrosine-protein phosphatase epsilon (P23469 whole entry): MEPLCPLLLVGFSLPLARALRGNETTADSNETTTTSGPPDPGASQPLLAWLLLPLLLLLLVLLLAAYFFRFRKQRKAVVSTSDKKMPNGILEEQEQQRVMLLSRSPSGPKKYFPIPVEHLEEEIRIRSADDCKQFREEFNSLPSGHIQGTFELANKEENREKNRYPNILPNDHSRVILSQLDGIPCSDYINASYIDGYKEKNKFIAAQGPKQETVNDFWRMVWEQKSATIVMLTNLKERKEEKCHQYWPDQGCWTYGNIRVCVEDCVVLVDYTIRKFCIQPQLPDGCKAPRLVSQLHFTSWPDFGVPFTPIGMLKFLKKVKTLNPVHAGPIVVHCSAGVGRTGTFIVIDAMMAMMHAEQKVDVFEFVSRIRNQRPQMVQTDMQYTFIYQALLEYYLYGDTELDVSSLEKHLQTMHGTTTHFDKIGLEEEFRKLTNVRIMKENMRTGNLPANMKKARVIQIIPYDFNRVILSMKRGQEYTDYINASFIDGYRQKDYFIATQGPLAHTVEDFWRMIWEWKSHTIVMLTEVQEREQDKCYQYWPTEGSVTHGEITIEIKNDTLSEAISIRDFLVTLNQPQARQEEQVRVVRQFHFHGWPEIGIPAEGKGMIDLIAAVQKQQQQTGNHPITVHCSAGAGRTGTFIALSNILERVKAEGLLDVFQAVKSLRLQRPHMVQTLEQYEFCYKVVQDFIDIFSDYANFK
Chain of Dual specificity protein phosphatase 3 (P51452 whole entry): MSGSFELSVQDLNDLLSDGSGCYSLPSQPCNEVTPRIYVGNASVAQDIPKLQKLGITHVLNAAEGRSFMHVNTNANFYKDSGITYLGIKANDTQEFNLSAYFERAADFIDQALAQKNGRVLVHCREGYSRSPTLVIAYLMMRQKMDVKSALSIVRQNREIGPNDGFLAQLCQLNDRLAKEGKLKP
Chain of Tyrosine-protein phosphatase non-receptor type 6 (P29350 whole entry): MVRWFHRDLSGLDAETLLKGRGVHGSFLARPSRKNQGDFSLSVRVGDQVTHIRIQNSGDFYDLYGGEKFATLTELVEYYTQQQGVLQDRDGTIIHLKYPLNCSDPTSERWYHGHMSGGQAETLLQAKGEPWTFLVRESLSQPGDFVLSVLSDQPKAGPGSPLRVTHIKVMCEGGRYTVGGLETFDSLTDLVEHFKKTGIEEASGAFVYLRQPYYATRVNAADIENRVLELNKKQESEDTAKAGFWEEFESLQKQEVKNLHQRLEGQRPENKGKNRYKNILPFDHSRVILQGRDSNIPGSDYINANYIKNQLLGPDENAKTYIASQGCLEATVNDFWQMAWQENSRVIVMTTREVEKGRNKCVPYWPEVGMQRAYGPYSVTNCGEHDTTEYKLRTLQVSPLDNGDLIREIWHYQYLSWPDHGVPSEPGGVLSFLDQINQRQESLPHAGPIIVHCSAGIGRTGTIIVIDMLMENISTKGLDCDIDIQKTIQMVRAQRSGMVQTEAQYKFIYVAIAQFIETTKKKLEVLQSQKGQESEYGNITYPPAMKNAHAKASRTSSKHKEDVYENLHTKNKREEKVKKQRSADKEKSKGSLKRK

SMILES: O=C(O)c1ccc2nc(Nc3ccccc3)sc2c1O
- IC50 [1]: 71 µM

SMILES: O=C(O)c1cc2[nH]c(-c3ccccc3)nc2cc1O
- IC50 [1]: 32 µM

SMILES: O=C(O)c1cc2[nH]c(=O)oc2cc1O
- IC50 [1]: > 100 µM

SMILES: Cc1ccccc1Nc1nc2cc(O)c(C(=O)O)cc2s1
- IC50 [1]: 31 µM

SMILES: O=C(O)c1cc2sc(Nc3cccc(Br)c3)nc2cc1O
- IC50 [1]: 2 µM
- Ki [2]: 1.5 µM
- inhibition (RAW264.7 [3]): Dose-dependent effect
- inhibition (RAW264.7 [4]): Dose-dependent effect
- IC50 [5]: 65 µM
- IC50 [6]: 50 µM
- IC50 [7]: 78 µM
- IC50 [8]: 69 µM
- IC50 [9]: > 100 µM
- IC50 [10]: > 400 µM
- IC50 [11]: 43 µM
- IC50 (Laforin): 56 µM
- Ratio IC50 [12]: > 20
- Ratio IC50 [13]: > 20
- Ratio IC50 [14]: > 20
- Ratio IC50 [15]: > 20
- Ratio IC50 [16]: > 20
- Ratio IC50 [17]: > 20
- Ratio IC50 [18]: > 20
- Ratio IC50 [19]: > 20

SMILES: O=C(O)c1cc2nc(-c3ccccc3)oc2cc1O
- IC50 [1]: 27 µM

SMILES: O=C(O)CN1CC(=O)Oc2cc(O)c(C(=O)O)cc21
- IC50 [1]: > 100 µM

SMILES: O=C(O)c1cc2sc(Nc3ccc(Cl)cc3Cl)nc2cc1O
- IC50 [1]: 5 µM

SMILES: O=C(O)c1cc2sc(Nc3ccc(F)cc3)nc2cc1O
- IC50 [1]: 65 µM

SMILES: O=C(O)c1cc2sc(Nc3cccc4ccccc34)nc2cc1O
- IC50 [1]: 60 µM

SMILES: O=C(O)c1cc2nc(NCc3ccccc3)oc2cc1O
- IC50 [1]: > 100 µM

SMILES: O=C(O)c1cc2sc(Nc3ccc(Cl)cc3)nc2cc1O
- IC50 [1]: 13 µM

SMILES: CCNc1nc2cc(C(=O)O)c(O)cc2o1
- IC50 [1]: > 100 µM

SMILES: O=C(O)c1cc2sc(Nc3cccc(Cl)c3)nc2cc1O
- IC50 [1]: 21 µM

SMILES: O=C(O)c1cc2sc(Nc3ccccc3Cl)nc2cc1O
- IC50 [1]: 30 µM

SMILES: O=C(O)c1cc2sc(Nc3ccc([N+](=O)[O-])cc3)nc2cc1O
- IC50 [1]: 50 µM

SMILES: O=C1COc2cc(O)c(C(=O)O)cc2N1
- IC50 [1]: > 100 µM

SMILES: Cc1cccc(Nc2nc3cc(O)c(C(=O)O)cc3s2)c1
- IC50 [1]: 15 µM

SMILES: O=C(O)c1cc2sc(Nc3ccccc3)nc2cc1O
- IC50 [1]: 25 µM
- inhibition (RAW264.7 [20]): inactive
- inhibition (RAW264.7 [21]): inactive

SMILES: CC(C)(C)c1ccc(Nc2nc3cc(O)c(C(=O)O)cc3s2)cc1
- IC50 [1]: 41 µM
